High-throughput results from PubChem.
TAAR1 antagonist: human TAAR1 antagonists, primary screen, Fluo-8 calcium fluorescence, CHO RD-HGA16 cells | inhibition, % at 3 µM | antagonist | 360,000 tested, 1.5% active | Trace amine-associated receptor 1 (Homo sapiens), Q96RJ0;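 active means inhibition above a per-plate cutoff, the mean inhibition of test compounds on that plate plus 3 SD, cut at about 49% in these data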;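 further: 0% = DMSO plus EC80 beta-PEA response and 100% = DMSO alone without agonist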
Target sequence (Q96RJ0 whole entry, looked up): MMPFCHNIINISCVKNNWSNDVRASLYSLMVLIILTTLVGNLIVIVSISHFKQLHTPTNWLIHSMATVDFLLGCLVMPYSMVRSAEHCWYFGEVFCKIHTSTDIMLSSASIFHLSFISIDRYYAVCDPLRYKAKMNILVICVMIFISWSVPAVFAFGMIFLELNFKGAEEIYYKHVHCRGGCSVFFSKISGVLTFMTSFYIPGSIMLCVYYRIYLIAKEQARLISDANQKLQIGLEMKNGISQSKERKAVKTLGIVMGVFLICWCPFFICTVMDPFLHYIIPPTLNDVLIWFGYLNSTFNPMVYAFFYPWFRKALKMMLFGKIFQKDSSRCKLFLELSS
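Assay system: RD-HGA16 CHO cells with stable hTAAR1 and Gα16 / Reagent: EC80 β-phenethylamine stimulus / Doses: 3 µM, single point / Timing: dye loading 75 min at 37 °C, then 30 min room temperature / Measured by: Fluo-8 intracellular calcium dye fluorescence, real-time kinetic reads / Controls: vehicle wells and EC80 agonist wells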
CHRM1 antagonist: human M1 muscarinic receptor antagonists, primary screen, CHO-K1 cells, Fluo-8 calcium fluorescence, 1536-well; CHO-K1 hM1, ACh EC80 antagonist; inhibition, % at 3 µM; 360,000 tested, 1.3% active; AID 588852, 2011;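 active means percent inhibition above its own plate's cutoff, namely the mean of that plate's compound wells plus 3 SD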;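 further: peak over basal fluorescence ratio during 140 s after agonist addition; 0% = ACh EC80 plus DMSO and 100% = DMSO alone without agonist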
TAAR1 ag: human TAAR1 agonists, primary screen, Fluo-8 calcium fluorescence, CHO RD-HGA16 cells; Trace amine-associated receptor 1 (Homo sapiens), Q96RJ0; vehicle wells 0%, saturating PEA agonist 100%; activation, % at 3 µM; 360,000 tested, 0.99% active;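 active means activation above the mean activation of all test compounds in the run plus 3 SD, cut at about 38% in these data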
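Test system: RD-HGA16 (CHO) cells co-expressing Gα16 and hTAAR1 | Doses: Single dose, 3 µM | Schedule: 17-24 h seeding, 75 min 37 °C dye, 30 min RT | Evaluation: % activation from peak over basal fluorescence ratio, DMSO-to-PEA scaled | Technique: Kinetic Fluo-8 calcium fluorescence | Benchmarks: Low control DMSO, high control PEA (EC100)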
CHRM1 PAM: human M1 muscarinic receptor positive allosteric modulators, primary screen, CHO-K1 cells, Fluo-8 calcium fluorescence, 1536-well | Muscarinic acetylcholine receptor M1 (Homo sapiens), P11229 | CHO-K1 hM1, ACh EC20; 0% = ACh EC20, 100% = maximal ACh | activation, % at 3 µM | 360,000 tested, 0.088% active | AID 588819, 2011; in the data active means activation above about 19%, passing the limit was not always enough
M1 ag: human M1 muscarinic receptor agonists, primary screen, Fluo-8 calcium fluorescence, CHO-K1 cells, HTS | Muscarinic acetylcholine receptor M1 (Homo sapiens), P11229 | CHO-K1 hM1, agonist mode; 0% DMSO, 100% acetylcholine EC100 | activation, % at 3 µM | 360,000 tested, 0.33% active | AID 588814, 2011;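 active means activation above the run's mean compound activation plus 3 SD, cut at about 16% in these data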;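 further: peak over basal fluorescence ratio within a 140 s kinetic read after compound addition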
An asterisk follows results filed as active. Compounds with a hit are over-represented: about 3.4% of the library has one in this group of screens.

O=C(CC[C@H]1O[C@@H](n2ccc(=O)[nH]c2=O)[C@H](O)[C@@H]1O)N[C@H](Cc1ccccc1)C(=O)NC1CCCCC1 was read as TAAR1 antagonist -4.8, CHRM1 antagonist -29.1, TAAR1 ag 1.3, CHRM1 PAM 5.2 and M1 ag -2.6.
`O=C(N[C@H](Cc1ccccc1)C(=O)NCCCc1ccccc1)[C@H]1O[C@@H](n2ccc(=O)[nH]c2=O)[C@H](O)[C@@H]1O` gave TAAR1 antagonist 7.1 and TAAR1 ag 2.0.
`Cc1ccc(CNC(=O)CO/N=C/c2ccc(C(C)(C)C)cc2)cc1` gave TAAR1 antagonist -15.2, CHRM1 antagonist -4.0, TAAR1 ag 8.2, CHRM1 PAM 15.0 and M1 ag 5.4.
`COC(=O)c1ccc(CN2CCCC(C(=O)Nc3cccc(-n4cccn4)c3)C2)cc1` (stereo unspecified) gave TAAR1 antagonist -0.2, CHRM1 antagonist 41.2*, TAAR1 ag 5.7, CHRM1 PAM -11.7 and M1 ag 37.6*.
COc1cccc(CNS(=O)(=O)c2cc(Br)ccc2Br)c1OC was read as TAAR1 antagonist -3.1 and TAAR1 ag 1.9.
Screening CN(C)S(=O)(=O)c1cccc(NC(=O)c2cccc(S(=O)(=O)N3CCc4ccccc43)c2)c1 returned TAAR1 antagonist 18.2, CHRM1 antagonist 34.4*, TAAR1 ag 1.5, CHRM1 PAM -19.3 and M1 ag -4.1.
For OC[C@@H]1CN(Cc2ccc(-c3ccccc3)cc2)C[C@H](n2cnc3c(Nc4ccccc4)ncnc32)O1 the results were TAAR1 antagonist 51.5*, CHRM1 antagonist 21.3, TAAR1 ag 10.7, CHRM1 PAM -8.1 and M1 ag 0.7.
Screening CCOC(=O)C1CCCN(C(=O)CC(c2ccccc2)c2ccccc2)C1 (stereo unspecified) returned TAAR1 antagonist -1.9, CHRM1 antagonist -16.3, TAAR1 ag 0.0, CHRM1 PAM 11.6 and M1 ag -2.3.
Screening O=C(NCc1ccccc1)[C@@H]1CCCN1C(=O)[C@H]1CCCN1C(=O)c1ccccc1C(F)(F)F returned TAAR1 antagonist 7.6 and TAAR1 ag 0.8.
`O=C(NCc1ccccc1C(F)(F)F)c1cccc2c1C(=O)c1ccc(N3CCC(N4CCCCC4)CC3)cc1S2(=O)=O` gave TAAR1 antagonist 42.4, CHRM1 antagonist 39.3*, TAAR1 ag 15.7, CHRM1 PAM -27.6 and M1 ag 1.8.
Screening O=C(CCc1nc2ccccc2c(=O)[nH]1)Nc1nnc(SCc2ccc(Cl)cc2)s1 returned TAAR1 antagonist -9.5, CHRM1 antagonist 1.8, TAAR1 ag 0.4, CHRM1 PAM -1.5 and M1 ag -2.8.
`Cc1ccc(S(=O)(=O)NNC(=O)C2CCN(Cc3ccccc3)CC2)cc1` gave TAAR1 antagonist -9.2, CHRM1 antagonist 80.0*, TAAR1 ag 6.0, CHRM1 PAM -21.2 and M1 ag -5.2.
For O=C(CSc1nc2c(c(=O)[nH]1)CCC2)Nc1cccc(Cl)c1 the results were TAAR1 antagonist 9.2, CHRM1 antagonist -11.7, TAAR1 ag 0.2, CHRM1 PAM 15.4 and M1 ag 17.1*.
Cc1cccc(N2CCN(C(=O)c3ccc(CS(=O)(=O)c4ccccc4C)o3)CC2C)c1 (stereo unspecified) was read as TAAR1 antagonist 50.4*, CHRM1 antagonist 14.2, TAAR1 ag 14.1, CHRM1 PAM -13.1 and M1 ag 1.7.
O=C(NCc1ccccc1C(F)(F)F)c1cccc2c1C(=O)c1ccc(N3CCOCC3)cc1S2(=O)=O was read as TAAR1 antagonist 55.5*, CHRM1 antagonist 21.7, TAAR1 ag 19.9, CHRM1 PAM -11.7 and M1 ag -0.1.
Screening Nc1ccn([C@@H]2O[C@H](CNC(=O)[C@@H](Cc3cccnc3)NC=O)[C@@H](O)[C@H]2O)c(=O)n1 returned TAAR1 antagonist 11.5, CHRM1 antagonist 2.3, TAAR1 ag 0.2, CHRM1 PAM -2.6 and M1 ag -3.9.
For COc1ccc(C(=O)CSC2=C(C#N)C3(CCCCC3)C(C#N)=C(N)N2)cc1 the results were TAAR1 antagonist 10.8, CHRM1 antagonist 5.6, TAAR1 ag 25.4, CHRM1 PAM -4.6 and M1 ag -0.3.
C(=C\c1ccccc1)/CN1CCN(C(c2ccnc3ccccc23)c2nnnn2C2CCCC2)CC1 (stereo unspecified) was read as TAAR1 antagonist 8.4, CHRM1 antagonist 69.8*, TAAR1 ag -1.2, CHRM1 PAM -25.8 and M1 ag -5.7.
Cn1cc(C(c2ccccn2)c2cn(C)c3ccccc23)c2ccccc21 was read as TAAR1 antagonist -11.0, CHRM1 antagonist -20.6, TAAR1 ag 41.1*, CHRM1 PAM 13.6 and M1 ag 8.1.
Screening CC(C)(C)NC(=O)C(c1ccco1)N(Cc1ccc(F)cc1)C(=O)c1snc(C(N)=O)c1N (stereo unspecified) returned TAAR1 antagonist 22.8, CHRM1 antagonist 1.7, TAAR1 ag 10.6, CHRM1 PAM -3.8 and M1 ag -7.4.
CC1CCCN(C(=O)Nc2ccc([N+](=O)[O-])cc2)C1 (stereo unspecified) was read as TAAR1 antagonist -4.1 and TAAR1 ag 17.6.
`Cn1c(=O)c2c(ncn2Cc2ccc(O)c([N+](=O)[O-])c2)n(C)c1=O` gave TAAR1 antagonist 1.4 and TAAR1 ag 0.9.
For COc1ccccc1Cc1c(-c2cccc(Cl)c2)nc2ccc(Br)cn12 the results were TAAR1 antagonist 1.0, CHRM1 antagonist -3.2, TAAR1 ag -0.5, CHRM1 PAM 1.1 and M1 ag -2.7.
Cc1ccccc1C(=O)NC1CC2CCCC(C1)N2CC(C)C (stereo unspecified) was read as TAAR1 antagonist 3.8, CHRM1 antagonist 66.4*, TAAR1 ag -0.1, CHRM1 PAM -27.7 and M1 ag -8.9.
Screening Fc1ccc(-c2ccc3c(c2)C2CC3CCN2)cc1 (stereo unspecified) returned TAAR1 antagonist 7.4, CHRM1 antagonist 39.3*, TAAR1 ag 12.7, CHRM1 PAM -30.0 and M1 ag -4.3.
Screening COC(=O)c1ccc(CN2CCC(n3nccc3NC(=O)C3CCCC3)CC2)cc1 returned TAAR1 antagonist -11.0, CHRM1 antagonist 4.2, TAAR1 ag 0.5, CHRM1 PAM -7.5 and M1 ag 21.3*.
Screening CCOC(=O)[C@]12CCC=C1N(Cc1ccc(Cl)cc1Cl)C(=O)[C@H](CC(=O)NCc1ccc(OC)c(OC)c1)C2 returned TAAR1 antagonist -0.2 and TAAR1 ag 0.7.
